Results as given in ChEMBL document CHEMBL4033704, “Discovery, synthesis, and structure-activity relations of 3,4-dihydro-1H-spiro(naphthalene-2,2'-piperidin)-1-ones as potassium-competitive acid blockers” (Bioorg Med Chem, 2017).

Columns and labels:
[1] = Inhibition of potassium-stimulated hydrogen potassium ATPase in pig gastric mucosal microsomal fraction assessed as reduction in liberated inorganic phosphate level after 30 mins in presence of KCl by malachite green staining based colorimetric method; design: species or system Sus scrofa
Procedure, shortened: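 Gastric mucosal microsomal fraction prepared from pig stomach; assay run at pH 6.5. Inhibition expressed as percent of K⁺-stimulated H⁺,K⁺-ATPase activity in control. IC50 obtained by sigmoidal dose-response fitting.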

Stomach = experiment: AUC (0 to 24 hrs) in Jcl:Sprague-Dawley rat stomach at 0.2 mg/kg, iv by LC/MS/MS analysis; format: ADME, organism-based; design: dose 0.2 mg/kg, time < 24 hr, route intravenous; conditions: in vivo
Procedure, shortened: (§1)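 Rats dosed intravenously at 0.2 mg/kg, given as free compound. Blood and stomach sampled 10 min, 1, 4 and 24 h after dosing. Compound levels measured by LC/MS/MS. AUC0-24h calculated from these four time points (plasma ng·h/mL, stomach ng·h/g).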

[2] = AUC (0 to 24 hrs) in Jcl:Sprague-Dawley rat plasma at 0.2 mg/kg, iv by LC/MS/MS analysis; format: ADME, organism-based; design: time < 24 hr, dose 0.2 mg/kg, route intravenous; procedure, shortened: as §1
[3] = Inhibition of sodium and potassium-activated sodium potassium ATPase in porcine cerebral cortex assessed as reduction in liberated inorganic phosphate level after 30 mins in presence of sodium and potassium by malachite green staining based colorimetric method; design: species or system Sus scrofa
Sus scrofa = species on record: Sus scrofa; experiment: Selectivity ratio of IC50 for sodium and potassium-activated sodium potassium ATPase in porcine cerebral cortex to IC50 for potassium-stimulated hydrogen potassium ATPase in pig gastric mucosal microsomal fraction
Rattus norvegicus [4] = experiment: Inhibition of histamine-stimulated gastric acid secretion in Jcl:Sprague-Dawley rat at 10 mg/kg, iv pretreated for 3 mins followed by histamine.2HCl stimulation measured after 3 hrs by titration method relative to control; format: functional
Rattus norvegicus [5] = experiment: Inhibition of histamine-induced acid secretion in rat assessed as increase in pH of gastric perfusate at 3 mg/kg, iv measured after 5 hrs; format: functional
Procedure, shortened: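 Anesthetized rats given intravenous infusion of histamine 2HCl via cervical vein at 8 mg/kg/h; gastric perfusate pH monitored. Once pH stabilized, test compound or vehicle given intravenously. Perfusate pH then recorded for 5 h after dosing.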

[6] = Lipophilicity, log D of the compound; format: physicochemical; conditions: octanol/water
Rattus norvegicus [7] = experiment: Inhibition of histamine-stimulated gastric acid secretion in Jcl:Sprague-Dawley rat at 1 mg/kg, iv pretreated for 3 mins followed by histamine.2HCl stimulation measured after 3 hrs by titration method relative to control; format: functional
Procedure, shortened: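 Anesthetized rats given compound intravenously at 1, 3 or 10 mg/kg, then histamine. Gastric contents collected and centrifuged at 3000 rpm for 10 min; volume measured. Acid concentration determined by automatic titration to pH 7.0 with 0.1 mol/L NaOH. Total acid output over 3 h (μEq/3 h) compared against vehicle to give percent inhibition.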

Row | IC50 [1] | Structure (SMILES) | further results
1 | 300 nM | COc1ccc2c(c1)CCC1(CCCCN1CC(C)c1ccccc1)C2=O (configuration not stated) | 
2 | > 10000 nM | Cc1ccccc1CCN1CCCCC12CCc1cc(-c3ccccc3)ccc1C2=O (racemic) | 
3 | > 10000 nM | COc1ccc2c(c1)CC[C@]1(CCCCN1CCc1ccccc1C)C2=O | 
4 | 170 nM | COc1ccc2c(c1)CCC1(CCCCN1CCc1ccccc1Cl)C2=O (configuration not stated) | 
5 | > 10000 nM | COc1ccc2c(c1)CCC1(CCCCN1CC(=O)c1ccccc1)C2=O (configuration not stated) | 
6 | 290 nM | COc1ccc2c(c1)CCC1(CCCCN1CCc1ccccc1)C2=O (configuration not stated) | 
7 | 1600 nM | O=C1c2cccc3[nH]cc(c23)CC12CCCCN2CCc1ccccc1 (configuration not stated) | AUC (Stomach): 1171 ng·h/g; AUC(0-t) at 24 h [2]: 71 ng·h/mL; IC50 [3]: > 10 µM; Ratio IC50 (Sus scrofa): > 100; inhibition in vivo at 10 mg/kg (Rattus norvegicus [4]): 71%
8 | 64 nM | COc1ccc2c(c1)CC[C@@]1(CCCCN1CCc1ccc(F)cc1)C2=O | 
9 | 1100 nM | COc1cccc(CCN2CCCC[C@@]23CCc2cc(OC)ccc2C3=O)c1 | 
10 | > 10000 nM | COc1ccc2c(c1)CCC1(CCCCN1CCCCc1ccccc1)C2=O (configuration not stated) | 
11 | 160 nM | COc1ccc2c(c1)CC[C@@]1(CCCCN1CCc1ccccc1F)C2=O | 
12 | 45 nM | CC(=O)Nc1ccc2c(c1)CCC1(CCCCN1CCc1ccccc1C)C2=O (racemic) | 
13 | 31 nM | CC(=O)Nc1ccc2c(c1)CC[C@@]1(CCCCN1CCc1ccccc1C)C2=O | AUC (Stomach): 15131 ng·h/g; pH (Rattus norvegicus [5]): 6; AUC(0-t) at 24 h [2]: 68 ng·h/mL; logD [6]: 3.56; inhibition in vivo at 1 mg/kg (Rattus norvegicus [7]): 95%
14 | 290 nM | Cc1ccccc1CCN1CCCCC12CCc1ccccc1C2=O (racemic) | 
15 | 890 nM | COc1ccc2c(c1)CCC1(CCCCN1CCCc1ccccc1)C2=O (configuration not stated) | 
16 | 83 nM | COc1ccc2c(c1)CC[C@@]1(CCCCN1CCc1ccccc1OC)C2=O | 
17 | 300 nM | COc1cccc2c1CCC1(CCCCN1CCc1ccccc1C)C2=O (configuration not stated) | 

Row | IC50 [1] | Structure (SMILES) | further results
18 | > 10000 nM | COc1ccc2c(c1)CC[C@]1(CCCCN1CCc1ccc(F)cc1)C2=O | 
19 | > 10000 nM | COc1ccc2c(c1)CCC1(CCCCN1Cc1ccccc1)C2=O (configuration not stated) | 
20 | 270 nM | COc1ccc2c(c1)C(=O)C1(CCCCN1CCc1ccccc1C)CC2 (racemic) | 
21 | 57 nM | COc1ccc2c(c1)CCC1(CCCCN1CCc1ccc(F)cc1C)C2=O (configuration not stated) | 
22 | 370 nM | COc1ccc2c(c1)CC[C@@]1(CCCCN1CCc1cccc(F)c1)C2=O | 
23 | 87 nM | COc1ccc2c(c1)CCC1(CCCCN1CCc1ccc(F)cc1)C2=O (configuration not stated) | 
24 | 1800 nM | COc1ccc(CCN2CCCC[C@@]23CCc2cc(OC)ccc2C3=O)cc1 | 
25 | 290 nM | COc1cccc2c1C(=O)C1(CCCCN1CCc1ccccc1C)CC2 (configuration not stated) | 
26 | 82 nM | COc1ccc2c(c1)CCC1(CCCCN1CCc1ccccc1C)C2=O (configuration not stated) | 
27 | 1000 nM | O=C1c2ccccc2CCC12CCCCN2CCc1ccccc1 (configuration not stated) | 
28 | > 10000 nM | COc1ccc2c(c1)CCC1(CCCCN1C(=O)Cc1ccccc1)C2=O (configuration not stated) | 
29 | > 10000 nM | Cc1ccccc1CCN1CCCCC12CCc1cc(C#N)ccc1C2=O (racemic) | 
30 | > 10000 nM | CC(=O)Nc1ccc2c(c1)CC[C@]1(CCCCN1CCc1ccccc1C)C2=O | 
31 | 46 nM | COc1ccc2c(c1)CC[C@@]1(CCCCN1CCc1ccccc1C)C2=O.Cl | AUC (Stomach): 3035 ng·h/g; AUC(0-t) at 24 h [2]: 74 ng·h/mL; IC50 [3]: > 10 µM; inhibition in vivo at 1 mg/kg (Rattus norvegicus [7]): 87%
32 | 140 nM | COc1ccc2c(c1)CCC1(CCCCN1CCc1c(C)cc(C)cc1C)C2=O (configuration not stated) | 
33 | > 10000 nM | COc1ccc2c(c1)CCC1(CCCCN1c1ccccc1)C2=O (configuration not stated) | 
